ChEMBL document CHEMBL1125881, “Synthesis and hypocholesterolemic activity of 6,7-dihydro-4H-pyrazolo[1,5-a]pyrrolo[3,4-d]pyrimidine-5,8-diones, novel inhibitors of acylCoA:cholesterol O-acyltransferase” (J Med Chem, 1991)
pIC50: −log10 of the molar value.

What was measured:
Rattus norvegicus [1] = species on record: Rattus norvegicus; experiment: (§1) Serum lipoprotein cholesterol fed rats dieted or both weeks, after two weeks; assay type: functional, organism-based
In short: (§2)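 Rats fed 1% cholesterol diet for one week, then for a second week the same diet with inhibitor in feed at 20 mg/kg/day, or the synthetic diet without cholesterol. 5 rats per group. Serum HDL, VLDL/LDL (PEG-8000 precipitation, glycine pH 9) and total cholesterol measured at day 7 and […].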

Rattus norvegicus [2] = experiment: The compound was tested for % absorption of cholesterol in Cholesterol-Fed rats dosed at 20 mg/kg of body weight per day.; assay type: functional, organism-based; parameters: dose 20 mg/kg
In short: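 Zilversmit dual-isotope plasma ratio method in rats fed cholesterol diet ± compound in feed at 20 mg/kg/day. After one week, [3H]cholesterol given iv and [14C]cholesterol by oral gavage. Blood sampled on days 4, 7 and 9 after label; % oral cholesterol absorbed averaged over the 3 days per rat; one-way design.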

Rattus norvegicus [3] = species on record: Rattus norvegicus; experiment: (§3) The compound was tested for % control of serum cholesterol in cholesterol; assay type: functional
In short: (§4)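 Male Sprague-Dawley rats (100–110 g), groups of 10, fed synthetic diet with 1% cholesterol; compound mixed into diet to give the stated daily dose (mg/kg) for 7 days. Serum from jugular bleed under anesthesia; VLDL+LDL separated from HDL by PEG-8000 precipitation in glycine buffer pH 9; values expressed as % of cholesterol-fed control; one-way design, LSD comparison.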

[4] = target: T1, Sterol O-acyltransferase 1 (Rattus norvegicus) (UniProt O70536); experiment: (§5) Serum lipoprotein cholesterol in Cholesterol-fed rats Treated with ACAT inhibitor, after two weeks; assay type: functional; in short: as §2
T1 sequence (whole entry): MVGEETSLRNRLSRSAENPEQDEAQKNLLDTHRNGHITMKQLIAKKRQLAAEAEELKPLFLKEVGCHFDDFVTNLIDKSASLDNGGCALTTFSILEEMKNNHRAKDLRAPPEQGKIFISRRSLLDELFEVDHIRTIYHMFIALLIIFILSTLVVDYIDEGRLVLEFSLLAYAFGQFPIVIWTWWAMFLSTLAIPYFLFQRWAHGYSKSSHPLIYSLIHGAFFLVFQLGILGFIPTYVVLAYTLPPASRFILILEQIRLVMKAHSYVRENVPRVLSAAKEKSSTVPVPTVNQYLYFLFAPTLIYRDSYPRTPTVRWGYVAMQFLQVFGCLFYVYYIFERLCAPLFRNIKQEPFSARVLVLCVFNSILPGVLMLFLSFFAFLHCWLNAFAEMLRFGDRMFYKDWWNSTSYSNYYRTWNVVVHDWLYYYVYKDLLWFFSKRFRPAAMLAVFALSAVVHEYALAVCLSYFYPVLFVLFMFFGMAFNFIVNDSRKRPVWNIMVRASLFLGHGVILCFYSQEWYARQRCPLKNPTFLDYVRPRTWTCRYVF

Rattus norvegicus [5] = species on record: Rattus norvegicus; experiment: (§6) Percent control of serum cholesterol in cholesterol; assay type: functional; parameters: concentration or dose not given beside the values; in short: as §4
[6] = target: T1, Sterol O-acyltransferase 1 (Rattus norvegicus); experiment: The compound was tested for Serum Lipoprotein cholesterol- (VLDL+LDL) (mg/dL) concentrations in Cholesterol-fed rats Treated with ACAT inhibitor; assay type: functional; in short: as §2
Rattus norvegicus [7] = species on record: Rattus norvegicus; experiment: as §1; assay type: functional, organism-based; in short: as §2; remark: listed apart in the source
[8] = target: T1, Sterol O-acyltransferase 1 (Rattus norvegicus); experiment: (§7) Serum lipoprotein cholesterol diet containing ACAT inhibitor, after one week; assay type: functional; in short: as §2
[9] = target: T1, Sterol O-acyltransferase 1 (Rattus norvegicus); experiment: as §7; assay type: functional; in short: as §2; remark: listed apart in the source
Rattus norvegicus [10] = species on record: Rattus norvegicus; experiment: (§8) Serum lipoprotein cholesterol fed rats dieted or both weeks, after one week; assay type: functional, organism-based; in short: as §2
Rattus norvegicus [11] = species on record: Rattus norvegicus; experiment: as §3; assay type: functional; in short: as §4; remark: listed apart in the source
Rattus norvegicus [12] = species on record: Rattus norvegicus; experiment: as §6; assay type: functional; parameters: concentration or dose not given beside the values; in short: as §4; remark: listed apart in the source
[13] = target: T1, Sterol O-acyltransferase 1 (Rattus norvegicus); experiment: The compound was tested for Serum Lipoprotein cholesterol- (total) (mg/dL) concentrations in Cholesterol-fed rats Treated with ACAT inhibitor; assay type: functional; in short: as §2
Rattus norvegicus [14] = species on record: Rattus norvegicus; experiment: as §3; assay type: functional; in short: as §4; remark: listed apart in the source
[15] = target: T1, Sterol O-acyltransferase 1 (Rattus norvegicus); experiment: as §5; assay type: functional; in short: as §2; remark: listed apart in the source
Rattus norvegicus [16] = species on record: Rattus norvegicus; experiment: as §8; assay type: functional, organism-based; in short: as §2; remark: listed apart in the source
Rattus norvegicus [17] = species on record: Rattus norvegicus; experiment: as §3; assay type: functional; in short: as §4; remark: listed apart in the source
[18] = target: T1, Sterol O-acyltransferase 1 (Rattus norvegicus); experiment: (§9) Serum lipoprotein cholesterol in Cholesterol-fed rats Treated with ACAT inhibitor, after one week; assay type: functional; in short: as §2
[19] = target: T1, Sterol O-acyltransferase 1 (Rattus norvegicus); experiment: as §9; assay type: functional; in short: as §2; remark: listed apart in the source
Rattus norvegicus [20] = species on record: Rattus norvegicus; experiment: as §3; assay type: functional; in short: as §4; remark: listed apart in the source
[21] = target: T1, Sterol O-acyltransferase 1 (Rattus norvegicus); experiment: The compound was tested for Serum Lipoprotein cholesterol- (HDL) (mg/dL) concentrations in Cholesterol-fed rats Treated with ACAT inhibitor; assay type: functional; in short: as §2
[22] = target: T2, Sterol O-acyltransferase 1 (Rattus norvegicus, UniProt O70536); experiment: In vitro inhibition of Fu5AH acyl coenzyme A:cholesterol acyltransferase.
T2 sequence (O70536 whole entry): T1 sequence (whole entry)

[23] = target: T1, Sterol O-acyltransferase 1 (Rattus norvegicus); experiment: (§10) Serum lipoprotein cholesterol diet containing ACAT inhibitor, after two weeks; assay type: functional; in short: as §2
[24] = target: T1, Sterol O-acyltransferase 1 (Rattus norvegicus); experiment: as §5; assay type: functional; in short: as §2; remark: listed apart in the source
[25] = target: T1, Sterol O-acyltransferase 1 (Rattus norvegicus); experiment: Inhibition of Fu5AH Acyl coenzyme A:cholesterol acyltransferase at the concentration of 10 ug/mL
[26] = target: T1, Sterol O-acyltransferase 1 (Rattus norvegicus); experiment: as §9; assay type: functional; in short: as §2; remark: listed apart in the source
[27] = target: T1, Sterol O-acyltransferase 1 (Rattus norvegicus); experiment: as §7; assay type: functional; in short: as §2; remark: listed apart in the source
Rattus norvegicus [28] = species on record: Rattus norvegicus; experiment: as §6; assay type: functional; parameters: concentration or dose not given beside the values; in short: as §4; remark: listed apart in the source
Rattus norvegicus [29] = species on record: Rattus norvegicus; experiment: Serum lipoprotein cholesterol fed rats dieted for both weeks, after one week; assay type: functional, organism-based; in short: as §2
Rattus norvegicus [30] = species on record: Rattus norvegicus; experiment: Serum lipoprotein cholesterol fed rats dieted for both weeks, after two weeks; assay type: functional, organism-based; in short: as §2
[31] = target: T1, Sterol O-acyltransferase 1 (Rattus norvegicus); experiment: as §10; assay type: functional; in short: as §2; remark: listed apart in the source
Rattus norvegicus [32] = species on record: Rattus norvegicus; experiment: as §3; assay type: functional; in short: as §4; remark: listed apart in the source
Rattus norvegicus [33] = species on record: Rattus norvegicus; experiment: as §3; assay type: functional; in short: as §4; remark: listed apart in the source
Rattus norvegicus [34] = species on record: Rattus norvegicus; experiment: as §3; assay type: functional; in short: as §4; remark: listed apart in the source

Work on O=C(Cn1c2c(c(=O)n3nc(-c4ccc(Cl)cc4)cc13)CN(C1CCCCC1)C2=O)c1ccccc1 yielded a Serum lipoprotein cholesterol (Rattus norvegicus [1]) of 91.9, an Absorption (Rattus norvegicus [2]) of 27% and a Control (Rattus norvegicus [3]) of 37%. The Serum lipoprotein cholesterol [4] was 106, the Control (Rattus norvegicus [5]) was 85% and the Serum lipoprotein cholesterol [6] was 41.8. For the same compound, the Serum lipoprotein cholesterol (Rattus norvegicus [7]) was 52.2, the Serum lipoprotein cholesterol [8] was 65.8 and the Serum lipoprotein cholesterol [9] was 184. It also gave a Serum lipoprotein cholesterol (Rattus norvegicus [10]) of 68.8, a Control (Rattus norvegicus [11]) of 81% and a Control (Rattus norvegicus [12]) of 134%. For the same compound, the Serum lipoprotein cholesterol [13] was 118, the Control (Rattus norvegicus [14]) was 32% and the Serum lipoprotein cholesterol [15] was 56.1. For the same compound, the Serum lipoprotein cholesterol (Rattus norvegicus [16]) was 77.8, the Control (Rattus norvegicus [17]) was 84% and the Serum lipoprotein cholesterol [18] was 52.9. It also gave a Serum lipoprotein cholesterol [19] of 182, a Control (Rattus norvegicus [20]) of 130% and a Serum lipoprotein cholesterol [21] of 76.4. For the same compound, the pIC50 [22] was 5.52, the Serum lipoprotein cholesterol [23] was 108 and the Serum lipoprotein cholesterol [24] was 50.3. For the same compound, the inhibition [25] was 85%, the Serum lipoprotein cholesterol [26] was 130 and the Serum lipoprotein cholesterol [27] was 119. It also gave a Control (Rattus norvegicus [28]) of 40%, a Serum lipoprotein cholesterol (Rattus norvegicus [29]) of 146 and a Serum lipoprotein cholesterol (Rattus norvegicus [30]) of 144. It also gave a Serum lipoprotein cholesterol [31] of 32.6 and a Control (Rattus norvegicus [32]) of 141%.
In the case of C=CCCCCn1c2c(c(=O)n3nc(-c4ccccc4)cc13)CN(C1CCCCC1)C2=O, the Control (Rattus norvegicus [3]) was 79%, the Control (Rattus norvegicus [33]) was 114% and the pIC50 [22] was 4.99. For the same compound, the inhibition [25] was 93% and the Control (Rattus norvegicus [34]) was 95%.
